Assay results taken from ChEMBL document CHEMBL1124898, “Novel agents effective against solid tumors: the diarylsulfonylureas. Synthesis, activities, and analysis of quantitative structure-activity relationships” (J Med Chem, 1990).
Values after ≈ are worked out from the molar mass of the structure shown.

Experiments:
[1] = test system: CCRF-CEM; assay: Concentration required to inhibit growth of CCRF-CEM cells in culture for 72 hr to 50% of control growth; type: functional, cell-based; conditions: Homo sapiens
[2] = Antitumor activity in vivo against the 6C3HED lymphosarcoma dosed for 10 days at 270 mg/kg; type: functional; conditions: Mus musculus, 192 h, in the assay text read “8 days” for “10 days”
Method in brief: (§1)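 Tumor fragments (about 1–2 mm) implanted sc via trochar into a subaxillary site of syngeneic mice (C3H, C57BL/6, Balb/C or DBA/2) or Holtz rats. Groups were 7–10 randomized animals. Compound was suspended in 2.5% Emulphor in 0.9% saline and given orally by gavage or ip, usually from the day after implantation. Tumor volume versus untreated controls was measured one day after the final dose and reported as % inhibition. Scoring bands: +++ 95–100%, ++ 80–94%.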

[3] = Antitumor activity in vivo against the 6C3HED lymphosarcoma dosed for 10 days at 225 mg/kg; type: functional; conditions: Mus musculus, 192 h, in the assay text read “8 days” for “10 days”; method in brief: as §1
[4] = Antitumor activity in vivo against the 6C3HED lymphosarcoma dosed for 10 days at 300 mg/kg (ip dosing daily for 8 days); type: functional; conditions: Mus musculus, route intraperitoneal; method in brief: as §1
[5] = Antitumor activity in vivo against the 6C3HED lymphosarcoma, dosed for 8 days at 300 mg/kg; conditions: Mus musculus, 192 h
[6] = Tested on CA-755 mammary adenocarcinoma and percent inhibition was determined at 100 mg/kg dosage administered for 10 days intraperitoneally.; type: functional; conditions: Mus musculus, CA-755, ip, 240 h, route intraperitoneal; method in brief: as §1
[7] = test system: M-5 (Mus musculus); assay: Antitumor activity in vivo expressed as percent of inhibition in M-5-ovarian carcinoma cell line
[8] = Tested on X-5563 multiple myeloma and percent inhibition was determined at 100 mg/kg dosage administered for 10 days intraperitoneally.; type: functional; conditions: Mus musculus, X5563, ip, 240 h, route intraperitoneal; method in brief: as §1
[9] = test system: CA-755; assay: Antitumor activity in vivo expressed as percent of inhibition in CA-755-mammary adenocarcinoma tumor cell line; type: functional, Mus musculus; method in brief: as §1
[10] = test system: P388; assay: Antitumor activity in vivo and the activity was determined as percent increase in life span determined against P388-lymphocytic leukemia tumor cell lines; type: functional, Mus musculus
Method in brief: (§2)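 The ascites tumor inoculum of 1 × 10^6 cells was given ip to DBA/2 mice, and treatment started the next day. Compound was suspended in 2.5% Emulphor in 0.9% saline. Groups had 7–10 animals. %ILS = (MDD treated − MDD control)/MDD control × 100. Deaths before the control median day of death were counted as toxic. Values are optimal from at least two experiments.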

[11] = Tested on X-5563 multiple myeloma and percent inhibition was determined at 150 mg/kg dosage administered for 10 days intraperitoneally.; type: functional; conditions: Mus musculus, X5563, po, 240 h; in the assay text read “orally” for “intraperitoneally”; method in brief: as §1
[12] = test system: L1210; assay: Antitumor activity in vivo and the activity was determined as percent increase in life span determined against L1210V-lymphocytic leukemia tumor cell lines; type: functional, Mus musculus; method in brief: as §2
[13] = Tested on 6C3HED lymphosarcoma and percent inhibition was determined at 200 mg/kg dosage administered for 10 days intraperitoneally; type: functional; conditions: Mus musculus, ip, 240 h, route intraperitoneal; method in brief: as §1
[14] = test system: B16; assay: Antitumor activity in vivo and the activity was determined as percent increase in life span determined against B-16-melanoma (ascites) cell lines; type: functional, Mus musculus; method in brief: as §2
[15] = Antitumor activity in vivo against the 6C3HED lymphosarcoma dosed for 8 days at 200 mg/kg; conditions: Mus musculus, 192 h
[16] = test system: P1534J; assay: Antitumor activity in vivo expressed as percent of inhibition in P1534J-lymphatic leukemia cell line; type: functional, Mus musculus
[17] = Tested on X-5563 multiple myeloma and number of drug related deaths/total animals in treatment group was determined at 150 mg/kg dosage administered for 10 days orally; 3/10; conditions: mouse, in vivo, po, 240 h
[18] = Tested on CA-755 mammary adenocarcinoma and percent inhibition was determined at 150 mg/kg dosage administered for 10 days intraperitoneally.; type: functional; conditions: Mus musculus, CA-755, po, 240 h; in the assay text read “orally” for “intraperitoneally”; method in brief: as §1
[19] = Tested on X-5563 multiple myeloma and number of drug related deaths/total animals in treatment group was determined at 100 mg/kg dosage administered for 10 days intraperitoneally; 1/7; type: ADME, organism-based; parameters: dose 100 mg/kg, route intraperitoneal; conditions: mouse, in vivo, ip, 240 h
[20] = test system: YOSHIDA; assay: Antitumor activity in vivo expressed as percent of inhibition in Yoshida-sarcoma (rat) cell line; type: functional; method in brief: as §1
[21] = Tested on 6 C3 HED lymphosarcoma and number of drug related deaths/total animals in treatment group was determined at 200 mg/kg dosage administered for 10 days intraperitoneally; 1/10; type: ADME, organism-based; parameters: dose 200 mg/kg, route intraperitoneal; conditions: mouse, in vivo, ip, 240 h
[22] = Tested on 6C3HED lymphosarcoma and percent inhibition was determined at 100 mg/kg dosage administered for 8 days intraperitoneally; type: functional; conditions: Mus musculus, ip, 192 h, route intraperitoneal; method in brief: as §1
[23] = test system: C3H; assay: Antitumor activity in vivo expressed as percent of inhibition in C3H-mammary adenocarcinoma cell line; type: functional, Mus musculus; method in brief: as §1
[24] = test system: 6C3HED; assay: Antitumor activity in vivo expressed as percent of inhibition in 6C3HED-lymphosarcoma tumor cell line; type: functional, Mus musculus; method in brief: as §1
[25] = test system: X5563; assay: Antitumor activity in vivo expressed as percent of inhibition in X5563-plasma cell myeloma cell line; type: functional, Mus musculus; method in brief: as §1
[26] = Tested on 6 C3 HED lymphosarcoma and number of drug related deaths/total animals in treatment group was determined at 100 mg/kg dosage administered for 8 days intraperitoneally; 0/10; type: ADME, organism-based; parameters: dose 100 mg/kg, route intraperitoneal; conditions: mouse, in vivo, ip, 192 h
[27] = Tested on 6 C3 HED lymphosarcoma and number of drug related deaths/total animals in treatment group was determined at 200 mg/kg dosage administered for 8 days perorally; 1/10; type: ADME, organism-based; parameters: dose 200 mg/kg, route oral; conditions: mouse, in vivo, po, 192 h
[28] = Tested on 6C3HED lymphosarcoma and percent inhibition was determined at 50 mg/kg dosage administered for 8 days intraperitoneally; type: functional; conditions: Mus musculus, po, 192 h, in the assay text read “orally” for “intraperitoneally”; method in brief: as §1
[29] = test system: Lewis lung carcinoma cell line; assay: Antitumor activity in vivo expressed as percent of inhibition in Lewis-lung carcinoma cell line; type: functional, Mus musculus; method in brief: as §1
[30] = Tested on CA-755 mammary adenocarcinoma and percent inhibition was determined at 50 mg/kg dosage administered for 10 days intraperitoneally.; type: functional; conditions: Mus musculus, CA-755, ip, 240 h, route intraperitoneal; method in brief: as §1
[31] = test system: Colon 26; assay: Antitumor activity in vivo expressed as percent of inhibition in C-26-colon carcinoma cell line; type: functional, Mus musculus; method in brief: as §1
[32] = Tested on 6C3HED lymphosarcoma and percent inhibition was determined at 200 mg/kg dosage administered for 8 days intraperitoneally; type: functional; conditions: Mus musculus, po, 192 h, in the assay text read “orally” for “intraperitoneally”; method in brief: as §1
[33] = Tested on 6 C3 HED lymphosarcoma and number of drug related deaths/total animals in treatment group was determined at 50 mg/kg dosage administered for 8 days perorally; 3/10; type: ADME, organism-based; parameters: dose 50 mg/kg, route oral; conditions: mouse, in vivo, po, 192 h
[34] = test system: B16; assay: Antitumor activity in vivo expressed as percent of inhibition in B-16-melanoma (solid) cell line; type: functional, Mus musculus; method in brief: as §1

Work on `O=C(Nc1cccc(C(F)(F)F)c1)NS(=O)(=O)c1ccc([N+](=O)[O-])cc1` yielded an IC50 [1] of over 20 µg/mL and an inhibition in vivo at 270 mg/kg [2] of 20%.
`O=C(Nc1ccccc1)NS(=O)(=O)c1ccccc1` showed an IC50 [1] of over 20 µg/mL and an inhibition in vivo at 225 mg/kg [3] of 35%.
Compound `Cc1ccc(S(=O)(=O)/N=C(\S)Nc2ccc(Cl)cc2)cc1` has an IC50 [1] of 12.9 µg/mL (≈ 37.8 µM), an inhibition in vivo at 300 mg/kg [4] of 45% and an inhibition in vivo at 300 mg/kg [5] of 35%.
`Cc1ccc(S(=O)(=O)NC(=O)Nc2ccc(C(F)(F)F)cc2)cc1` gave an inhibition in vivo at 100 mg/kg [6] of 13%, an Inhibition [7] of 94% and an IC50 [1] of 5.3 µg/mL (≈ 14.8 µM). For the same compound, the inhibition in vivo at 100 mg/kg [8] was 64%, the Inhibition [9] was 94% and the Increase in life-span [10] was under 50%. The inhibition in vivo at 150 mg/kg [11] was 77%, the Increase in life-span [12] was under 50% and the inhibition in vivo at 200 mg/kg [13] was 49%. For the same compound, the Increase in life-span [14] was under 50%, the inhibition in vivo at 200 mg/kg [15] was 100% and the Inhibition [16] was 100%. The Toxic/total [17] was 3, the inhibition in vivo at 150 mg/kg [18] was 94% and the Toxic/total [19] was 1. For the same compound, the Inhibition [20] was 94%, the Toxic/total [21] was 1 and the inhibition in vivo at 100 mg/kg [22] was 81%. The Inhibition [23] was 94%, the Inhibition [24] was 100% and the Inhibition [25] was 79%. It also gave a Toxic/total [26] of 0, a Toxic/total [27] of 1 and an inhibition in vivo at 50 mg/kg [28] of 84%. The Inhibition [29] was 79%, the inhibition in vivo at 50 mg/kg [30] was 87% and the Inhibition [31] was 94%. It also gave an inhibition in vivo at 200 mg/kg [32] of 100%, a Toxic/total [33] of 3 and an Inhibition [34] of under 60%.
